Data as given in ChEMBL document CHEMBL4840368, “Structure-activity relationship and molecular modelling studies of quinazolinedione derivatives MMV665916 as potential antimalarial agent” (Bioorg Med Chem, 2021).

Assays:
Plasmodium falciparum [1] = test: Antimalarial activity against chloroquine-resistant Plasmodium falciparum FcB1(CQR)Colombia assessed as parasite growth inhibition; assay type: functional, organism-based
Method in brief: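 Erythrocytic-stage growth inhibition in culture of chloroquine-resistant P. falciparum FcB1 (Columbia). EC50 comes from a 10-point dose-response, run only for compounds above a 60% inhibition cut-off in the 20 μM single-point screen. Values are means of at least two experiments.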

Plasmodium falciparum [2] = test: Antimalarial activity against chloroquine-resistant Plasmodium falciparum FcB1(CQR)Colombia assessed as parasite growth inhibition at 20 uM relative to control; assay type: functional
Method in brief: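 Single-point screen at 20 μM against erythrocytic stages of chloroquine-resistant P. falciparum FcB1 (Columbia) in culture. Read-out is percent parasite growth inhibition.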

[3] = Cytotoxicity against human AB943 cells; assay type: cell-based
[4] = Selectivity index, ratio of IC50 for human AB943 cells to IC50 for Antimalarial activity against chloroquine-resistant Plasmodium falciparum FcB1(CQR)Colombia; assay type: toxicity; details: read-out: Selectivity Index
Plasmodium falciparum [5] = test: Antiplasmodial activity against Plasmodium falciparum 3D7; assay type: functional, organism-based
Plasmodium falciparum [6] = test: Antiplasmodial activity against Plasmodium falciparum K1; assay type: functional, organism-based
Plasmodium falciparum [7] = test: Antiplasmodial activity against Plasmodium falciparum W2; assay type: functional, organism-based
Plasmodium falciparum [8] = test: Antiplasmodial activity against Plasmodium falciparum Dd2; assay type: functional, organism-based
Plasmodium falciparum [9] = test: Antiplasmodial activity against Plasmodium falciparum FCR3; assay type: functional, organism-based
Plasmodium berghei [10] = test: Antiplasmodial activity against Plasmodium berghei at 5 uM; assay type: functional
Plasmodium berghei [11] = test: Antiplasmodial activity against luciferase expressing Plasmodium berghei; assay type: functional, organism-based
hERG (KCNH2) = hERG (KCNH2) (Homo sapiens, UniProt Q12809); test: Inhibition of human ERG at 11 uM
Sequence of hERG (KCNH2) (Q12809 whole entry): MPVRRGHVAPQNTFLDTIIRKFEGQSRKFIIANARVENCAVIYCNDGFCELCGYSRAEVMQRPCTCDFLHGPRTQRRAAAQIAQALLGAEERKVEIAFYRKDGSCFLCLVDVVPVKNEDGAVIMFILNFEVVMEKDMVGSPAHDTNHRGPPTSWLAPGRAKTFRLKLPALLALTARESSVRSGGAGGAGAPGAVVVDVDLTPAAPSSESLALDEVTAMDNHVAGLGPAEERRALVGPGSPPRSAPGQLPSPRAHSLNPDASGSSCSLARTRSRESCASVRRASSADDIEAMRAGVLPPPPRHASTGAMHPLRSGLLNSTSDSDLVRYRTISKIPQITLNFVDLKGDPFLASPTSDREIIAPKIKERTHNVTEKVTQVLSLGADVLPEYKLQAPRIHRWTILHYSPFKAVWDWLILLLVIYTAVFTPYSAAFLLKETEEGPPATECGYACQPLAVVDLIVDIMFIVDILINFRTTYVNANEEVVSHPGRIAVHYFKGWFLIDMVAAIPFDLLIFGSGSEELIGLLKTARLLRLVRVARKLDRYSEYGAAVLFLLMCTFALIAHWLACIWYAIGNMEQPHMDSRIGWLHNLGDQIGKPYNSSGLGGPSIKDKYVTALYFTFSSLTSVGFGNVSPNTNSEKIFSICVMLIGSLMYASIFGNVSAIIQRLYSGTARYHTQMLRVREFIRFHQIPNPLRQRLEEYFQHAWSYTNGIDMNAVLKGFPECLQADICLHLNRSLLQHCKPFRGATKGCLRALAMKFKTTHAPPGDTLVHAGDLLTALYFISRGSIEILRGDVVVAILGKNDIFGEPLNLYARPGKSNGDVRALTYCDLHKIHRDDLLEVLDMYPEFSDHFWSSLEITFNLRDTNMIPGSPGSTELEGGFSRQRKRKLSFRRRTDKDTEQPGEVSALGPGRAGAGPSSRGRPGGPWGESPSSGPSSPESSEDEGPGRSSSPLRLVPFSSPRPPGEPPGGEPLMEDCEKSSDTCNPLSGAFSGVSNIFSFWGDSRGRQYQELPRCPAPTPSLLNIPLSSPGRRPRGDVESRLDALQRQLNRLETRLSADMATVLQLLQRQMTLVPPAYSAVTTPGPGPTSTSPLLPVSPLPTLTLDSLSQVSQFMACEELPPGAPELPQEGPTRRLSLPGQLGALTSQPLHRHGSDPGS

[12] = Plasma protein binding in human; assay type: ADME, cell-free; details: read-out: PPB
[13] = Kinetic solubility of compound at pH 7.4; assay type: physicochemical; details: buffer
[14] = Cmax in mouse at 140 micromol/kg, po; assay type: ADME; parameters: route oral, dose 140 µmol/kg; details: in vivo, 140 µmol/kg
[15] = Tmax in mouse at 140 micromol/kg, po; assay type: ADME; details: in vivo, dose 140 µmol/kg
[16] = AUC (0 to 7 hrs) in mouse at 140 micromol/kg, po; assay type: ADME; parameters: time < 7 hr, route oral, dose 140 µmol/kg; details: in vivo, 140 µmol/kg
[17] = MRT (0 to 7 hrs) in mouse at 140 micromol/kg, po; assay type: ADME; details: in vivo, dose 140 µmol/kg

SMILES | EC50 (Plasmodium falciparum [1]) | inhibition at 20 µM (Plasmodium falciparum [2]) | other results
O=C(CCn1c(=O)[nH]c2ccccc2c1=O)NCc1ccccc1OC(F)F | 32000 nM | 63.8% | 
COc1ccccc1Cn1cc(CCn2c(=O)[nH]c3ccccc3c2=O)nn1 |  | 68.8% | 
COc1ccccc1CCNC(=O)CCn1c(=O)[nH]c2ccccc2c1=O | 10100 nM |  | 
CC(C)CCNC(=O)CCn1c(=O)[nH]c2ccccc2c1=O | > 25000 nM |  | 
COc1ccccc1CNC(=O)CCn1c(=O)[nH]c2ccc(Br)cc2c1=O |  | 59.8% | 
COc1cc(F)ccc1CNC(=O)CCn1c(=O)[nH]c2ccccc2c1=O | 5000 nM | 74.8% | IC50 [3]: > 100000 nM; selectivity ratio [4]: > 20
CCOc1ccccc1CNC(=O)CCn1c(=O)[nH]c2ccccc2c1=O | 5500 nM | 84.7% | IC50 [3]: > 100000 nM; selectivity ratio [4]: > 18.2
COc1ccccc1Cn1cc(Cn2c(=O)[nH]c3ccccc3c2=O)nn1 |  | 30.5% | 
O=C(CCn1c(=O)[nH]c2ccccc2c1=O)N1CCc2ccccc2C1 |  | 30.6% | 
Cn1nccc1CNC(=O)CCn1c(=O)[nH]c2ccccc2c1=O |  | 19.9% | 
COc1ccccc1NC(=O)CCn1c(=O)[nH]c2ccccc2c1=O |  | 53.1% | 
O=C(CCn1c(=O)[nH]c2ccccc2c1=O)NCc1ccccc1Cl | 37500 nM | 56% | 
COc1ccccc1CNS(=O)(=O)CCn1c(=O)[nH]c2ccccc2c1=O |  | 21.7% | 
COc1ccccc1CNC(=O)CCn1c(=O)[nH]c2cc(F)c(F)cc2c1=O |  | 40.5% | 
COc1cc(F)c(F)cc1CNC(=O)CCn1c(=O)[nH]c2ccccc2c1=O | 11300 nM | 68.3% | 
COc1ccccc1CNC(=O)CCn1c(=O)[nH]c2ccc(F)cc2c1=O | 20000 nM | 65.4% | 
CC(C)CCNC(=O)CCCn1c(=O)[nH]c2ccccc2c1=O | > 25000 nM |  | 
COc1ccccc1CNC(=O)CCCn1c(=O)[nH]c2ccccc2c1=O | 16900 nM |  | 
O=C(CCCn1c(=O)[nH]c2ccccc2c1=O)NC1CCCC1 |  | 21.3% | 
COc1ccccc1CN(C)C(=O)CCn1c(=O)[nH]c2ccccc2c1=O |  | 41.8% | 
O=C(CCn1c(=O)[nH]c2ccccc2c1=O)NCc1ccccc1OC(F)(F)F | 6800 nM | 72.5% | IC50 [3]: > 100000 nM; selectivity ratio [4]: > 14.7
COc1ccccc1CCNC(=O)CCCn1c(=O)[nH]c2ccccc2c1=O | 7700 nM |  | 
O=C(CCn1c(=O)[nH]c2ccccc2c1=O)NCc1ccccc1O |  | 17.1% | 
COc1ccccc1CNC(=O)CCn1c(=O)[nH]c2ncccc2c1=O |  | 52.4% | 
O=C(CCn1c(=O)[nH]c2ccccc2c1=O)NCc1nc2ccccc2[nH]1 |  | 38.1% | 
O=C(CCn1c(=O)[nH]c2ccccc2c1=O)NC1CCCC1 |  | 32.9% | 
COc1ccc(CNC(=O)CCn2c(=O)[nH]c3ccccc3c2=O)c(OC)c1 |  | 28% | 
COc1ccccc1CNC(=O)CCn1c(=O)[nH]c2ccccc2c1=O | 400 nM |  | IC50 [3]: > 100000 nM; selectivity ratio [4]: > 250; EC50 (Plasmodium falciparum [5]): 70 nM; EC50 (Plasmodium falciparum [6]): 70 nM; EC50 (Plasmodium falciparum [7]): 70 nM; EC50 (Plasmodium falciparum [8]): 70 nM; EC50 (Plasmodium falciparum [9]): 70 nM; Activity (Plasmodium berghei [10]): 23%; IC50 (Plasmodium berghei [11]): 44 nM; inhibition at 11 µM (hERG (KCNH2)): 19%; fraction unbound [12]: < 0.05; Kinetic_solubility [13]: Insoluble; Cmax [14]: 21.3 nM; Tmax [15]: 0.25 h; AUC(0-t) at 7 h [16]: 0.0729 µM·h; MRT last [17]: 3.01 h
COc1ccccc1CNC(=O)CCn1c(=O)[nH]c2ccsc2c1=O |  |  | EC50 (Plasmodium falciparum [5]): 70 nM; EC50 (Plasmodium falciparum [6]): 70 nM; EC50 (Plasmodium falciparum [7]): 70 nM; EC50 (Plasmodium falciparum [8]): 70 nM; EC50 (Plasmodium falciparum [9]): 70 nM; Activity (Plasmodium berghei [10]): 27%; IC50 (Plasmodium berghei [11]): 56 nM; inhibition at 11 µM (hERG (KCNH2)): 5%; fraction unbound [12]: > 0.05; Kinetic_solubility [13]: Soluble
